Active and inactive are the calls of the source. The rule behind the calls is not given here.
How the values were obtained:
[1] = target: NAD-dependent protein deacylase sirtuin-5, mitochondrial (Homo sapiens) (UniProt Q9NXA8); test: Activation of human SIRT5 (unknown origin) desuccinylation activity using fluorogenic substrate measured upto 120 mins by microplate reader analysis
[2] = target: T1, NAD-dependent protein deacetylase sirtuin-2 (Homo sapiens) (UniProt Q8IXJ6); test: Activation of human SIRT2 (unknown origin) deacetylation activity using fluorogenic substrate measured upto 120 mins by microplate reader analysis
T1 sequence (whole entry): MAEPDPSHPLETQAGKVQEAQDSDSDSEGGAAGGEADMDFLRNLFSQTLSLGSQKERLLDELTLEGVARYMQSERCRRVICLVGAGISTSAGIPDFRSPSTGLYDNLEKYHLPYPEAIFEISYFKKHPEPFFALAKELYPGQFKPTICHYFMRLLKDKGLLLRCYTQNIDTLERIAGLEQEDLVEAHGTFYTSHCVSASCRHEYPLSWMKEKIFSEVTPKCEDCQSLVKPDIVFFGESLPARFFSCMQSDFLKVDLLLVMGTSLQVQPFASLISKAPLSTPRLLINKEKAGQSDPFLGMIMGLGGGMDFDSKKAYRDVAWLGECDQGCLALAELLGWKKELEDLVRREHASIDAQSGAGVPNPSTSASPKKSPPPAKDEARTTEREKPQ
Summary of the method: (§1)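 Recombinant Sirt1 or Sirt2 was assayed with a kit fluoro-substrate peptide (0.1 mM stock), NAD+ (8 mM stock) and developer in a 25 µL reaction at room temperature. Fluorescence was read over 125 min, at Ex/Em 350/450 nm for Sirt1 and 490/530 nm for Sirt2.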

[3] = target: T2, NAD-dependent protein deacylase sirtuin-6 (Homo sapiens, UniProt Q8N6T7); test: Activation of recombinant SIRT6 (unknown origin) deacetylase activity using fluoro peptide as substrate by microplate reader analysis
SARS-CoV-2 = test: Antiviral activity against SARS-CoV-2 infected in human A549-ACE2 cells assessed as viral growth inhibition; format: functional, organism-based; details: Severe acute respiratory syndrome coronavirus 2, A549-ACE2
[4] = target: T3, NAD-dependent protein deacetylase sirtuin-1 (Homo sapiens) (UniProt Q96EB6); test: Activation of human SIRT1 (unknown origin) deacetylation activity using fluorogenic substrate measured upto 120 mins by microplate reader analysis; summary of the method: as §1
T3 sequence (whole entry): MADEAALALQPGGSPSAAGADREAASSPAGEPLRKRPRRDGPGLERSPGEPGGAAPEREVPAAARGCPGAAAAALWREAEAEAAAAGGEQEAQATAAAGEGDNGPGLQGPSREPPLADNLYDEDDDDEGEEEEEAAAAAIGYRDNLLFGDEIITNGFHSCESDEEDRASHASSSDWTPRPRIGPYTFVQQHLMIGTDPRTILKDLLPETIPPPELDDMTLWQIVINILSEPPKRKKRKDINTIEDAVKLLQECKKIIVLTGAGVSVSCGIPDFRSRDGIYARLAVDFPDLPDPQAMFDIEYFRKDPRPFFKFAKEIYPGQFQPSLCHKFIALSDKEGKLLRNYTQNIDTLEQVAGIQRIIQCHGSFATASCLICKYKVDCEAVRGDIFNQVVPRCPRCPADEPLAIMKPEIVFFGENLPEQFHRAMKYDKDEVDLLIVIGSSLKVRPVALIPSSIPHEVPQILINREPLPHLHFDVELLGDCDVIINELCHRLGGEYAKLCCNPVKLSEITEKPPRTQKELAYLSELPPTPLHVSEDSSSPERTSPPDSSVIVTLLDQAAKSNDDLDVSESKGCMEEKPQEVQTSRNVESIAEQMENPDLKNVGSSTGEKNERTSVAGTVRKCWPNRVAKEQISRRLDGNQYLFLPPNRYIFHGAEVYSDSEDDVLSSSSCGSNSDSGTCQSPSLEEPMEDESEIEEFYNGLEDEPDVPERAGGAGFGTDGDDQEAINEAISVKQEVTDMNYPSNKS

[5] = Cytotoxicity against human A549-ACE2 cells assessed as inhibition of cell growth measured for 48 hrs; format: functional
[6] = Oral bioavailability in C57BL/6J mouse at 20 to 30 mg/kg, iv measured upto 24 hrs by LC-MS/MS analysis; format: ADME, organism-based; details: in vivo, dose 20-30 mg/kg
[7] = target: T2, NAD-dependent protein deacylase sirtuin-6; test: Activation of SIRT6 (unknown origin) deacetylase activity assessed as fold activation; details: filed as activator
Summary of the method: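 Recombinant Sirt6 was run in a fluorometric activity kit (FDL-type deacetylation) with a fluoro-substrate peptide (0.1 mM stock), NAD+ (8 mM stock) and developer in a 25 µL reaction at room temperature. Compounds were tested at 100 and 30 µM. Fluorescence was read at Ex/Em 490/530 nm over 125 min. Fold activation is given as mean ± SD from at least two independent experiments.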

[8] = target: T2, NAD-dependent protein deacylase sirtuin-6; test: Activation of SIRT6 (unknown origin) deacetylase activity assessed as fold increase in maximal activation; details: filed as activator
[9] = target: T2, NAD-dependent protein deacylase sirtuin-6; test: Activation of his6-tagged SIRT6 (unknown origin) assessed as fold activation using H3K9Ac peptide substrate incubated for 30 mins; details: filed as activator

T2 sequence (Q8N6T7 whole entry): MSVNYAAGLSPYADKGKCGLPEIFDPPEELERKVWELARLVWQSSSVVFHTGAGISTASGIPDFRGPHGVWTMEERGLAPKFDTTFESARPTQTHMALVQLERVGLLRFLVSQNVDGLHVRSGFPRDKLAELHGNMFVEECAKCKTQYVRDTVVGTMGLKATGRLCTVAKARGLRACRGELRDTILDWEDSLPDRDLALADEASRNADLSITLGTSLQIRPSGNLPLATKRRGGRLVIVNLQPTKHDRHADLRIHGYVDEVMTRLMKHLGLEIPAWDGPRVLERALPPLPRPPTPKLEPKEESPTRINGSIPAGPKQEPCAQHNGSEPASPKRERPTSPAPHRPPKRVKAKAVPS
Chain of NAD-dependent protein deacylase sirtuin-5, mitochondrial (Homo sapiens) (Q9NXA8 37-310 limits assumed): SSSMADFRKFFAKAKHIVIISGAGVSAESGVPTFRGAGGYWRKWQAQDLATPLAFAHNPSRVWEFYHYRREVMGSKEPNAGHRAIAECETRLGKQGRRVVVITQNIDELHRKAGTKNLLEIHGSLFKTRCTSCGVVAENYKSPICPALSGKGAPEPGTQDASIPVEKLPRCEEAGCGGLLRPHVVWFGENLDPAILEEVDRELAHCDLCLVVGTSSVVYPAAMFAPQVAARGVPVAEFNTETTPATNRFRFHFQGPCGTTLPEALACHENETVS

For `CN(C)CCN1CCN(c2ncccc2C2Nc3ccccc3-n3cccc32)CC1` (stereo not drawn), the Activity [1] was “inactive”, the Activity [2] was “inactive” and the EC50 [3] was 48.8 µM. For the same compound, the EC50 (SARS-CoV-2) was 9.3 µM, the Activity [4] was “inactive” and the Activity ([4]; filed as activator) was “Active”. For the same compound, the CC50 [5] was over 50 µM.
For `Cc1cc(F)c(Br)cc1NS(=O)(=O)c1ccc(NS(=O)(=O)c2cc(Cl)cc(Cl)c2)cc1CN1CCOC[C@H]1C`, the bioavailability [6] was 93%.
In the case of `O=C(O)c1ccc2c(c1)C(=O)N(c1ccc(N(C(=O)c3c(Cl)cc(Cl)cc3Cl)C(=O)c3c(Cl)cc(Cl)cc3Cl)c(Cl)c1)C2=O`, the fold change (FC) [7] is reported as 4.
In the case of `c1cncc(C2Nc3ccccc3-n3cccc32)c1` (stereo not drawn), the fold change (FC) [8] is reported as 2, the EC50 (SARS-CoV-2) is reported as 50 µM and the CC50 [5] is reported as over 50 µM.
`CCCCCCCC/C=C\CCCCCCCC(=O)NCCO` gave a fold change (FC) [9] of 2.1.

Reference: ChEMBL document CHEMBL5352471, “Design, synthesis, and pharmacological evaluations of pyrrolo[1,2-a]quinoxaline-based derivatives as potent and selective sirt6 activators” (Eur J Med Chem, 2023)
